By MIC is commonly meant the least concentration at which growth counts as inhibited. Low readings indicate a more susceptible organism, high ones a less susceptible organism. A word on the MIC90: it is an inhibitory concentration at the 90% level, which refers to growth in some studies and to a panel of isolates in others. Lower therefore signals higher susceptibility.

This passage reports MIC and MIC90 results from ChEMBL document CHEMBL1255457, “Determination of an inoculum effect with various cephalosporins among clinical isolates of methicillin-susceptible Staphylococcus aureus” (2010).

Type in all cases: functional
Test [1] has as its system Staphylococcus aureus. Nature of the test: Antibacterial activity against methicillin-susceptible beta-lactamase positive Staphylococcus aureus using 5x10^5 CFU/ml standard inoculum after 24 hrs by broth microdilution method. In a few lines:
(§1)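 Clinical MSSA isolates previously typed by Bla (25 type A, 15 type B, 45 type C, 13 blaZ-negative), with TX0117, ATCC 29213 and ATCC 25923 as controls. Broth microdilution per CLSI, read at 24 h. Standard (~5 × 10^5 CFU/ml) or high (~5 × 10^7 CFU/ml) inoculum set by OD, CFU/ml checked at random. MIC90 and geometric mean MIC per group, compared by Mann-Whitney test.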
A general note: Dilution methods test growth across graded concentrations, often in twofold steps.

The test system of test [2] is Staphylococcus aureus. In words: Antibacterial activity against methicillin-susceptible Bla-producing Staphylococcus aureus type B using 5x10^5 CFU/ml standard inoculum after 24 hrs by broth microdilution method. The essentials:
as §1

For test [3], the system named is Staphylococcus aureus. Nature of the test: Antibacterial activity against methicillin-susceptible Bla-producing Staphylococcus aureus type A using 5x10^7 CFU/ml high inoculum after 24 hrs by broth microdilution method. The essentials: as §1
In test [4] the test system is Staphylococcus aureus. Nature of the test: Antibacterial activity against methicillin-susceptible Bla-producing Staphylococcus aureus type B using 5x10^7 CFU/ml high inoculum after 24 hrs by broth microdilution method. The essentials: as §1
The test system of test [5] is Staphylococcus aureus. In words: Antibacterial activity against methicillin-susceptible beta-lactamase negative Staphylococcus aureus using 5x10^5 CFU/ml standard inoculum after 24 hrs by broth microdilution method. The essentials: as §1
Test [6] concerns Staphylococcus aureus. Nature of the test: Antibacterial activity against methicillin-susceptible beta-lactamase positive Staphylococcus aureus using 5x10^7 CFU/ml high inoculum after 24 hrs by broth microdilution method. The essentials: as §1
Test [7] relates to Staphylococcus aureus. In words: Antibacterial activity against methicillin-susceptible Bla-producing Staphylococcus aureus type C using 5x10^5 CFU/ml standard inoculum after 24 hrs by broth microdilution method. The essentials: as §1
For test [8], the system named is Staphylococcus aureus. Nature of the test: Antibacterial activity against methicillin-susceptible Bla-producing Staphylococcus aureus type A using 5x10^5 CFU/ml standard inoculum after 24 hrs by broth microdilution method. In a few lines: as §1
In test [9] the test system is Staphylococcus aureus. In words: Antibacterial activity against methicillin-susceptible beta-lactamase negative Staphylococcus aureus using 5x10^7 CFU/ml high inoculum after 24 hrs by broth microdilution method. The essentials: as §1
Test [10] has as its system Staphylococcus aureus. In words: Antibacterial activity against methicillin-susceptible Bla-producing Staphylococcus aureus type C using 5x10^7 CFU/ml high inoculum after 24 hrs by broth microdilution method. The essentials: as §1

≈ marks a conversion by molar mass, not a printed value.

For `Nc1nc(/C(=N/O)C(=O)N[C@@H]2C(=O)N3C(C(=O)O)=C(/C=C4\CCN([C@@H]5CCNC5)C4=O)CS[C@H]23)ns1` [CEFTOBIPROLE], the MIC worked out at 0.4 µg/mL (≈ 0.748 µM) in the test on Staphylococcus aureus [1]; 0.5 µg/mL (≈ 0.935 µM) against Staphylococcus aureus [2]; 0.7 µg/mL (≈ 1.31 µM) against Staphylococcus aureus [3]; 0.7 µg/mL (≈ 1.31 µM) against Staphylococcus aureus [4]; 0.3 µg/mL (≈ 0.561 µM) in the test on Staphylococcus aureus [5]; 0.7 µg/mL (≈ 1.31 µM) in the test with Staphylococcus aureus [6]. Also, the MIC in the test with Staphylococcus aureus [7] is 0.5 µg/mL (≈ 0.935 µM); in the test on Staphylococcus aureus [8], 0.4 µg/mL (≈ 0.748 µM); in the test on Staphylococcus aureus [9] it was 0.3 µg/mL (≈ 0.561 µM); in the test on Staphylococcus aureus [10], 0.7 µg/mL (≈ 1.31 µM). Also, the MIC90 with Staphylococcus aureus [1] stood at 0.5 µg/mL (≈ 0.935 µM); against Staphylococcus aureus [2] it was 0.5 µg/mL (≈ 0.935 µM); in the test with Staphylococcus aureus [3], 1 µg/mL (≈ 1.87 µM); in the test with Staphylococcus aureus [4], 2 µg/mL (≈ 3.74 µM); in the test on Staphylococcus aureus [5] it was 0.5 µg/mL (≈ 0.935 µM); in the test on Staphylococcus aureus [6], 1 µg/mL (≈ 1.87 µM). Moreover, the MIC90 against Staphylococcus aureus [7] was 0.5 µg/mL (≈ 0.935 µM); in the test with Staphylococcus aureus [8], 0.5 µg/mL (≈ 0.935 µM); in the test with Staphylococcus aureus [9], 0.5 µg/mL (≈ 0.935 µM); against Staphylococcus aureus [10], 1 µg/mL (≈ 1.87 µM).
With `CO/N=C(\C(=O)N[C@@H]1C(=O)N2C(C(=O)O)=C(CSc3nc(=O)c(O)nn3C)CS[C@H]12)c1csc(N)n1` [CEFTRIAXONE], the MIC in the test on Staphylococcus aureus [1] is 2.9 µg/mL (≈ 5.23 µM); against Staphylococcus aureus [5], 3.1 µg/mL (≈ 5.59 µM); in the test on Staphylococcus aureus [6], 3.4 µg/mL (≈ 6.13 µM); against Staphylococcus aureus [9], 3.1 µg/mL (≈ 5.59 µM). Besides, the MIC90 in the test with Staphylococcus aureus [1], with Staphylococcus aureus [5], in the test on Staphylococcus aureus [6] and against Staphylococcus aureus [9] was 4 µg/mL (≈ 7.21 µM) in each case.
In the case of `CO/N=C(\C(=O)N[C@@H]1C(=O)N2C(C(=O)O)=C(COC(N)=O)CS[C@H]12)c1ccco1` [CEFUROXIME], the MIC with Staphylococcus aureus [6] and with Staphylococcus aureus [9] was 1 µg/mL (≈ 2.36 µM) each time. Further, the MIC90 in the test with Staphylococcus aureus [6] and in the test with Staphylococcus aureus [9] was 1 µg/mL (≈ 2.36 µM) throughout.
`CC1=C(C(=O)O)N2C(=O)[C@@H](NC(=O)[C@H](N)c3ccccc3)[C@H]2SC1` [CEPHALEXIN ANHYDROUS]: the MIC is 3.9 µg/mL (≈ 11.2 µM) with Staphylococcus aureus [1]; 3.3 µg/mL (≈ 9.5 µM) against Staphylococcus aureus [2]; 10.6 µg/mL (≈ 30.5 µM) with Staphylococcus aureus [3]; 14.7 µg/mL (≈ 42.3 µM) against Staphylococcus aureus [4]; 2.5 µg/mL (≈ 7.2 µM) in the test with Staphylococcus aureus [5]; 10.7 µg/mL (≈ 30.8 µM) in the test on Staphylococcus aureus [6]. The MIC stood at 3.8 µg/mL (≈ 10.9 µM) against Staphylococcus aureus [7], 4.6 µg/mL (≈ 13.2 µM) with Staphylococcus aureus [8], 3.1 µg/mL (≈ 8.92 µM) with Staphylococcus aureus [9] and 6.6 µg/mL (≈ 19 µM) in the test on Staphylococcus aureus [10]. Also, the MIC90 with Staphylococcus aureus [1] came to 4 µg/mL (≈ 11.5 µM); against Staphylococcus aureus [2], 4 µg/mL (≈ 11.5 µM); in the test with Staphylococcus aureus [3], 32 µg/mL (≈ 92.1 µM); against Staphylococcus aureus [4], 64 µg/mL (≈ 184 µM); in the test on Staphylococcus aureus [5], 4 µg/mL (≈ 11.5 µM); against Staphylococcus aureus [6], 32 µg/mL (≈ 92.1 µM). Moreover, the MIC90 against Staphylococcus aureus [7] was 4 µg/mL (≈ 11.5 µM); with Staphylococcus aureus [8], 8 µg/mL (≈ 23 µM); against Staphylococcus aureus [9], 4 µg/mL (≈ 11.5 µM); against Staphylococcus aureus [10] it was 16 µg/mL (≈ 46.1 µM).
Take `CC(=O)OCC1=C(C(=O)O)N2C(=O)[C@@H](NC(=O)Cc3cccs3)[C@H]2SC1` [CEPHALOTHIN]: the minimal inhibitory concentration (MIC) in the test on Staphylococcus aureus [1] was determined as 0.5 µg/mL (≈ 1.26 µM); with Staphylococcus aureus [2] it was 0.5 µg/mL (≈ 1.26 µM); against Staphylococcus aureus [3], 2 µg/mL (≈ 5.04 µM); with Staphylococcus aureus [4], 1.3 µg/mL (≈ 3.28 µM); with Staphylococcus aureus [5], 0.3 µg/mL (≈ 0.757 µM); against Staphylococcus aureus [6] it was 1.9 µg/mL (≈ 4.79 µM). In addition, the minimum inhibitory concentration (MIC) against Staphylococcus aureus [7] worked out at 0.6 µg/mL (≈ 1.51 µM); against Staphylococcus aureus [8] it was 0.4 µg/mL (≈ 1.01 µM); in the test with Staphylococcus aureus [9] it was 0.3 µg/mL (≈ 0.757 µM); against Staphylococcus aureus [10] it was 3 µg/mL (≈ 7.57 µM). The MIC90 with Staphylococcus aureus [1] was 1 µg/mL (≈ 2.52 µM); in the test with Staphylococcus aureus [2] it was 1 µg/mL (≈ 2.52 µM); against Staphylococcus aureus [3], 8 µg/mL (≈ 20.2 µM); against Staphylococcus aureus [4] it was 4 µg/mL (≈ 10.1 µM); in the test with Staphylococcus aureus [5], 0.5 µg/mL (≈ 1.26 µM); in the test on Staphylococcus aureus [6] it was 8 µg/mL (≈ 20.2 µM). For the same compound, the MIC90 in the test on Staphylococcus aureus [7] turned out to be 1 µg/mL (≈ 2.52 µM); against Staphylococcus aureus [8], 0.5 µg/mL (≈ 1.26 µM); against Staphylococcus aureus [9] it was 0.5 µg/mL (≈ 1.26 µM); in the test with Staphylococcus aureus [10], 8 µg/mL (≈ 20.2 µM).
As for `CCOc1ccc2ccccc2c1C(=O)N[C@@H]1C(=O)N2[C@@H]1SC(C)(C)[C@@H]2C(=O)O` [NAFCILLIN], the minimum inhibitory concentration (MIC) with Staphylococcus aureus [1] came to 0.4 µg/mL (≈ 0.965 µM); against Staphylococcus aureus [5] it was 0.4 µg/mL (≈ 0.965 µM); in the test with Staphylococcus aureus [6], 0.7 µg/mL (≈ 1.69 µM); against Staphylococcus aureus [9] it was 0.7 µg/mL (≈ 1.69 µM). The MIC90 with Staphylococcus aureus [1] came out at 0.5 µg/mL (≈ 1.21 µM); against Staphylococcus aureus [5] it was 0.5 µg/mL (≈ 1.21 µM); against Staphylococcus aureus [6], 1 µg/mL (≈ 2.41 µM); with Staphylococcus aureus [9], 1 µg/mL (≈ 2.41 µM).
